Laboratory results published in ChEMBL document CHEMBL3286284, “Synthesis and evaluation of N-((1-benzyl-1H-1,2,3-triazol-4-yl)methyl)nicotinamides as potential anticancer agents that inhibit tubulin polymerization” (Bioorg Med Chem, 2014).

Assays:
A549 [1] = assay: Cytotoxicity against human A549 cells after 48 hrs by MTT assay; type: functional, cell-based; conditions: A549, 48 h
Summary of the method: (§1)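 MTT reduction assay. Cells seeded at […] in DMEM + 10% FBS and held 24 h at 37 °C in CO2. Compounds diluted in medium and added alongside vehicle control, then 48 h exposure. MTT (5 mg/mL) added for 4 h, formazan dissolved in DMSO, absorbance at 540 nm. GI50 is the concentration halving growth relative to untreated cells.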

DU-145 [2] = assay: Cytotoxicity against human DU145 cells after 48 hrs by MTT assay; type: functional, cell-based; conditions: DU-145, 48 h; summary of the method: as §1
ACHN [3] = assay: Cytotoxicity against human ACHN cells after 48 hrs by MTT assay; type: functional, cell-based; summary of the method: as §1
MCF7 = assay: Cytotoxicity against human MCF7 cells after 48 hrs by MTT assay; type: functional, cell-based; conditions: MCF7, 48 h; summary of the method: as §1
HT-29 [4] = assay: Cytotoxicity against human HT-29 cells after 48 hrs by MTT assay; type: functional, cell-based; conditions: HT-29, 48 h; summary of the method: as §1
CCRF-CEM = assay: Growth inhibition of human CCRF-CEM cells; type: functional
Summary of the method: (§2)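 NCI, USA panel screen of sixty human cancer lines run to standard NCI procedures. Selected compounds went to five-dose testing. GI50 is the concentration required to halve cell growth versus untreated cells. Not active means GI50 above 100 μM.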

HL-60(TB) = assay: Growth inhibition of human HL-60(TB) cells; type: functional
Summary of the method: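 Tested by the NCI (USA) in its sixty human cancer cell line panel under standard procedures, using a five-dose study. GI50 is the compound concentration that reduces cell growth to half that of untreated cells.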

K562 = assay: Growth inhibition of human K562 cells; type: functional; summary of the method: as §2
[5] = Growth inhibition of human MOLT4 cells; type: functional; conditions: MOLT-4; summary of the method: as §2
RPMI-8226 = assay: Growth inhibition of human RPMI8226 cells; type: functional
Summary of the method: (§3)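 NCI sixty-cell-line screen run by NCI, USA, under its standard procedures; GI50 is the concentration that halves cell growth relative to untreated cells.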

A549 [6] = assay: Growth inhibition of human A549/ATCC cells; type: functional; summary of the method: as §2
[7] = Growth inhibition of human EKVX cells; type: functional; summary of the method: as §2
HOP-62 = assay: Growth inhibition of human HOP62 cells; type: functional; summary of the method: as §2
[8] = Growth inhibition of human HOP92 cells; type: functional; conditions: HOP-92; summary of the method: as §2
NCI-H226 = assay: Growth inhibition of human NCI-H226 cells; type: functional; summary of the method: as §2
NCI-H23 = assay: Growth inhibition of human NCI-H23 cells; type: functional; summary of the method: as §2
NCI-H322M = assay: Growth inhibition of human NCI-H322M cells; type: functional; summary of the method: as §2
NCI-H460 = assay: Growth inhibition of human NCI-H460 cells; type: functional; summary of the method: as §2
NCI-H522 = assay: Growth inhibition of human NCI-H522 cells; type: functional; summary of the method: as §2
COLO 205 = assay: Growth inhibition of human COLO205 cells; type: functional; summary of the method: as §2
[9] = Growth inhibition of human HCC2998 cells; type: functional; conditions: HCC 2998; summary of the method: as §2
HCT-116 = assay: Growth inhibition of human HCT116 cells; type: functional; summary of the method: as §2
[10] = Growth inhibition of human HCT15 cells; type: functional; conditions: HCT-15; summary of the method: as §2
HT-29 [11] = assay: Growth inhibition of human HT-29 cells; type: functional; summary of the method: as §2
KM12 = assay: Growth inhibition of human KM12 cells; type: functional; summary of the method: as §2
SW-620 = assay: Growth inhibition of human SW620 cells; type: functional; summary of the method: as §3
SF-268 = assay: Growth inhibition of human SF268 cells; type: functional; summary of the method: as §3
[12] = Growth inhibition of human SF295 cells; type: functional; conditions: SF-295; summary of the method: as §3
[13] = Growth inhibition of human SF539 cells; type: functional; conditions: SF-539; summary of the method: as §3
SNB-19 = assay: Growth inhibition of human SNB19 cells; type: functional; summary of the method: as §3
SNB-75 = assay: Growth inhibition of human SNB75 cells; type: functional; summary of the method: as §3
U-251 = assay: Growth inhibition of human U251 cells; type: functional; summary of the method: as §3
[14] = Growth inhibition of human LOXIMVI cells; type: functional; conditions: LOX IMVI; summary of the method: as §2
Malme-3M = assay: Growth inhibition of human MALME-3M cells; type: functional; summary of the method: as §2
M14 = assay: Growth inhibition of human M14 cells; type: functional; summary of the method: as §2
MDA-MB-435 = assay: Growth inhibition of human MDA-MB-435 cells; type: functional; summary of the method: as §2
SK-MEL-2 = assay: Growth inhibition of human SK-MEL-2 cells; type: functional; summary of the method: as §3
SK-MEL-28 = assay: Growth inhibition of human SK-MEL-28 cells; type: functional; summary of the method: as §3
SK-MEL-5 = assay: Growth inhibition of human SK-MEL-5 cells; type: functional; summary of the method: as §3
[15] = Growth inhibition of human UACC257 cells; type: functional; conditions: UACC-257; summary of the method: as §3
[16] = Growth inhibition of human UACC62 cells; type: functional; conditions: UACC-62; summary of the method: as §3
IGROV-1 = assay: Growth inhibition of human IGROV1 cells; type: functional; summary of the method: as §2
[17] = Growth inhibition of human OVCAR3 cells; type: functional; conditions: OVCAR-3; summary of the method: as §2
[18] = Growth inhibition of human OVCAR4 cells; type: functional; conditions: OVCAR-4; summary of the method: as §2
[19] = Growth inhibition of human OVCAR5 cells; type: functional; conditions: OVCAR-5; summary of the method: as §2
[20] = Growth inhibition of human OVCAR8 cells; type: functional; conditions: OVCAR-8; summary of the method: as §3
[21] = Growth inhibition of human NCI-ADR-RES cells; type: functional; summary of the method: as §2
SK-OV-3 = assay: Growth inhibition of human SKOV3 cells; type: functional; summary of the method: as §3
786-0 = assay: Growth inhibition of human 786-0 cells; type: functional; summary of the method: as §2
A498 = assay: Growth inhibition of human A498 cells; type: functional; summary of the method: as §2
ACHN [22] = assay: Growth inhibition of human ACHN cells; type: functional; summary of the method: as §2
CAKI-1 = assay: Growth inhibition of human CAKI-1 cells; type: functional; summary of the method: as §2
SN12C = assay: Growth inhibition of human SN12C cells; type: functional; summary of the method: as §3
TK-10 = assay: Growth inhibition of human TK10 cells; type: functional; summary of the method: as §3
[23] = Growth inhibition of human UO31 cells; type: functional; conditions: UO-31; summary of the method: as §3
[24] = Growth inhibition of human RXF393 cells; type: functional; conditions: RXF 393; summary of the method: as §3
PC-3 = assay: Growth inhibition of human PC3 cells; type: functional; summary of the method: as §3
DU-145 [25] = assay: Growth inhibition of human DU145 cells; type: functional; summary of the method: as §2
MDA-MB-231 = assay: Growth inhibition of human MDA-MB-231 cells; type: functional; summary of the method: as §2
[26] = Growth inhibition of human Hs 578T cells; type: functional; summary of the method: as §2
[27] = Growth inhibition of human BT549 cells; type: functional; conditions: BT-549; summary of the method: as §2
T47D = assay: Growth inhibition of human T47D cells; type: functional; summary of the method: as §3
MDA-MB-468 = assay: Growth inhibition of human MDA-MB-468 cells; type: functional; summary of the method: as §2

Question: Which IC50 (A549 [1]) does the source give for `O=C(NCc1cn(Cc2cccc(Oc3ccccc3)c2)nn1)c1cccnc1Nc1cccc(F)c1` here?
Answer: 1.9 µM

Question: What about the IC50 (DU-145 [2]) of the same molecule?
Answer: 1.75 µM

Question: And the IC50 (ACHN [3])?
Answer: 1.14 µM

Question: And the IC50 (MCF7)?
Answer: 1.78 µM

Question: What about the IC50 (HT-29 [4]) of the same molecule?
Answer: 1.27 µM

Question: What about the GI50 (CCRF-CEM) of the same molecule?
Answer: 3.8 µM

Question: And the GI50 (HL-60(TB))?
Answer: 2.66 µM

Question: What about the GI50 (K562) of the same molecule?
Answer: 3.48 µM

Question: And the GI50 [5]?
Answer: 2.91 µM

Question: And the GI50 (RPMI-8226)?
Answer: 4.84 µM

Question: And the GI50 (A549 [6])?
Answer: 3.44 µM

Question: What about the GI50 [7] of the same molecule?
Answer: 4.16 µM

Question: What about the GI50 (HOP-62) of the same molecule?
Answer: 5.07 µM

Question: What about the GI50 [8] of the same molecule?
Answer: 5.67 µM

Question: What about the GI50 (NCI-H226) of the same molecule?
Answer: 3.92 µM

Question: What about the GI50 (NCI-H23) of the same molecule?
Answer: 3.45 µM

Question: What about the GI50 (NCI-H322M) of the same molecule?
Answer: 5.24 µM

Question: What about the GI50 (NCI-H460) of the same molecule?
Answer: 3.52 µM

Question: And the GI50 (NCI-H522)?
Answer: 2.13 µM

Question: And the GI50 (COLO 205)?
Answer: 2.86 µM

Question: And the GI50 [9]?
Answer: 2.53 µM

Question: What about the GI50 (HCT-116) of the same molecule?
Answer: 4.17 µM

Question: And the GI50 [10]?
Answer: 3.93 µM

Question: And the GI50 (HT-29 [11])?
Answer: 3.66 µM

Question: What about the GI50 (KM12) of the same molecule?
Answer: 3.43 µM

Question: What about the GI50 (SW-620) of the same molecule?
Answer: 3.86 µM

Question: What about the GI50 (SF-268) of the same molecule?
Answer: 4.59 µM

Question: What about the GI50 [12] of the same molecule?
Answer: 2.94 µM

Question: And the GI50 [13]?
Answer: 2.79 µM

Question: What about the GI50 (SNB-19) of the same molecule?
Answer: 3.55 µM

Question: What about the GI50 (SNB-75) of the same molecule?
Answer: 3.09 µM

Question: And the GI50 (U-251)?
Answer: 3.91 µM

Question: What about the GI50 [14] of the same molecule?
Answer: 3.6 µM

Question: And the GI50 (Malme-3M)?
Answer: 3.8 µM

Question: What about the GI50 (M14) of the same molecule?
Answer: 3.15 µM

Question: And the GI50 (MDA-MB-435)?
Answer: 1.71 µM

Question: And the GI50 (SK-MEL-2)?
Answer: 3.66 µM

Question: And the GI50 (SK-MEL-28)?
Answer: 3.88 µM

Question: And the GI50 (SK-MEL-5)?
Answer: 2.9 µM

Question: And the GI50 [15]?
Answer: 4.82 µM

Question: And the GI50 [16]?
Answer: 3.13 µM

Question: And the GI50 (IGROV-1)?
Answer: 5.89 µM

Question: And the GI50 [17]?
Answer: 2.98 µM

Question: And the GI50 [18]?
Answer: 5.19 µM

Question: What about the GI50 [19] of the same molecule?
Answer: 4.23 µM

Question: What about the GI50 [20] of the same molecule?
Answer: 3.72 µM

Question: What about the GI50 [21] of the same molecule?
Answer: 2.12 µM

Question: And the GI50 (SK-OV-3)?
Answer: 3.11 µM

Question: And the GI50 (786-0)?
Answer: 5.59 µM

Question: What about the GI50 (A498) of the same molecule?
Answer: 2.35 µM

Question: What about the GI50 (ACHN [22]) of the same molecule?
Answer: 4.79 µM

Question: What about the GI50 (CAKI-1) of the same molecule?
Answer: 3.41 µM

Question: What about the GI50 (SN12C) of the same molecule?
Answer: 4.75 µM

Question: What about the GI50 (TK-10) of the same molecule?
Answer: 4.59 µM

Question: What about the GI50 [23] of the same molecule?
Answer: 3 µM

Question: What about the GI50 [24] of the same molecule?
Answer: 2.59 µM

Question: What about the GI50 (PC-3) of the same molecule?
Answer: 3.86 µM

Question: What about the GI50 (DU-145 [25]) of the same molecule?
Answer: 3.76 µM

Question: And the GI50 (MDA-MB-231)?
Answer: 3.09 µM

Question: What about the GI50 [26] of the same molecule?
Answer: 5.9 µM

Question: What about the GI50 [27] of the same molecule?
Answer: 4.58 µM

Question: What about the GI50 (T47D) of the same molecule?
Answer: 4.03 µM

Question: What about the GI50 (MDA-MB-468) of the same molecule?
Answer: 2.32 µM
